Laboratory results reported in ChEMBL document CHEMBL1821604, “Anticancer activity and cDNA microarray studies of a (RS)-1,2,3,5-tetrahydro-4,1-benzoxazepine-3-yl]-6-chloro-9H-purine, and an acyclic (RS)-O,N-acetalic 6-chloro-7H-purine” (Eur J Med Chem, 2011).

Tests used:
MCF-10A = test: Cytotoxicity against human MCF10A cells after 6 days by SRB colorimetric assay; type: cell-based; conditions: 144 h
[1] = Therapeutic index, ratio of IC50 for human MCF10A cells to IC50 for human MCF7 cells; type: cell-based; conditions: MCF10A cells (normal) versus MCF7 cells (cancer), read-out: Ratio IC50
Outline: (§1)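 Each cell line grown in DMEM with 10% FBS, 37 °C, 5% CO₂. Cells seeded and allowed 24 h, then drug added in medium (≤0.1% v/v DMSO). Medium and drug renewed at day 3, cells kept 3 more days. Sulforhodamine-B read at 492 nm. IC₅₀ taken from semilog dose-response curves by linear interpolation, triplicate wells, at least twice. Index = IC₅₀ normal line / IC₅₀ cancer line.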

HT-29 [2] = test: Cytotoxicity against human HT-29 cells after 6 days by SRB colorimetric assay; type: functional, cell-based; conditions: HT-29, 144 h
[3] = Cytotoxicity against rat IEC-6 cells after 6 days by SRB colorimetric assay; type: cell-based; conditions: IEC-6, 144 h
[4] = Therapeutic index, ratio of IC50 for rat IEC-6 cells to IC50 for human HT-29 cells; type: cell-based; conditions: IEC-6 cells (normal) versus HT-29 cells (cancer), read-out: Ratio IC50; outline: as §1
MCF7 [5] = test: Cell cycle arrest in human MCF7 cells assessed as accumulation at G0/G1 phase at IC50 after 48 hrs using annexin V-FITC and propidium iodide staining based FACS analysis; type: functional
MCF7 [6] = test: Cell cycle arrest in human MCF7 cells assessed as accumulation at S phase at IC50 after 48 hrs using annexin V-FITC and propidium iodide staining based FACS analysis; type: functional
MCF7 [7] = test: Cell cycle arrest in human MCF7 cells assessed as accumulation at G2/M phase at IC50 after 48 hrs using annexin V-FITC and propidium iodide staining based FACS analysis; type: functional
HT-29 [8] = test: Cell cycle arrest in human HT-29 cells assessed as accumulation at G0/G1 phase at IC50 after 48 hrs using […] propidium iodide staining based FACS analysis; type: functional
HT-29 [9] = test: Cell cycle arrest in human HT-29 cells assessed as accumulation at S phase at IC50 after 48 hrs using […] propidium iodide staining based FACS analysis; type: functional
HT-29 [10] = test: Cell cycle arrest in human HT-29 cells assessed as accumulation at G2/M phase at IC50 after 48 hrs using […] propidium iodide staining based FACS analysis; type: functional
MCF7 [11] = test: Induction of apoptosis in human MCF7 cells assessed viable cells at IC50 after 48 hrs using annexin V-FITC staining by flow cytometry; type: functional
Outline: (§2)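 Cells exposed 48 h to the compound at its IC₅₀ concentration, with 0.5% DMSO-only cells as control. Stained with annexin V-FITC plus propidium iodide, then flow cytometry. Gating: annexin+/PI− = early apoptotic; annexin+/PI+ = late apoptotic; PI only = dead/necrotic; double-negative = viable.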

MCF7 [12] = test: Induction of apoptosis in human MCF7 cells assessed early apoptotic cells at IC50 after 48 hrs using annexin V-FITC staining by flow cytometry; type: functional; outline: as §2
MCF7 [13] = test: Induction of apoptosis in human MCF7 cells assessed late apoptotic cells at IC50 after 48 hrs using annexin V-FITC staining by flow cytometry; type: functional; outline: as §2
MCF7 [14] = test: Induction of apoptosis in human MCF7 cells assessed necrotic cells at IC50 after 48 hrs using annexin V-FITC staining by flow cytometry; type: functional; outline: as §2
HT-29 [15] = test: Induction of apoptosis in human HT-29 cells assessed viable cells at IC50 after 48 hrs using annexin V-FITC staining by flow cytometry; type: functional; outline: as §2
HT-29 [16] = test: Induction of apoptosis in human HT-29 cells assessed early apoptotic cells at IC50 after 48 hrs using annexin V-FITC staining by flow cytometry; type: functional; outline: as §2
HT-29 [17] = test: Induction of apoptosis in human HT-29 cells assessed late apoptotic cells at IC50 after 48 hrs using annexin V-FITC staining by flow cytometry; type: functional; outline: as §2
HT-29 [18] = test: Induction of apoptosis in human HT-29 cells assessed necrotic cells at IC50 after 48 hrs using annexin V-FITC staining by flow cytometry; type: functional; outline: as §2
MCF7 [19] = test: Down regulation of GBP1 gene expression in human MCF7 cells at IC50 after 48 hrs by cDNA microarray technique relative to control; type: functional
Outline: (§3)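 Cells (8 × 10⁶) were cultured in DMEM with 10% heat-inactivated FBS at 37 °C under 5% CO₂. They were exposed for 48 h to compound at its IC₅₀, with DMSO-treated parallel cultures as controls (final DMSO ≤0.1% v/v). Total RNA was isolated by trizol/chloroform phase separation, RNeasy column cleanup and on-column DNase, then quantified by OD260/OD280. Expression was profiled by cDNA microarray relative to control.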

MCF7 [20] = test: Down regulation of C20orf54 gene expression in human MCF7 cells at IC50 after 48 hrs by cDNA microarray technique relative to control; type: functional
Outline: (§4)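 8 × 10⁶ cells exposed 48 h to compound at its IC50 concentration; total RNA isolated with trizol/chloroform and RNeasy columns including on-column DNase step; RNA quantified by OD 260/280; DMSO-treated cultures as control.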

MCF7 [21] = test: Down regulation of PGLYRP4 gene expression in human MCF7 cells at IC50 after 48 hrs by cDNA microarray technique relative to control; type: functional
MCF7 [22] = test: Down regulation of BDKRB1 gene expression in human MCF7 cells at IC50 after 48 hrs by cDNA microarray technique relative to control; type: functional; outline: as §4
MCF7 [23] = test: Upregulation of NPAT gene expression in human MCF7 cells at IC50 after 48 hrs by cDNA microarray technique relative to control; type: functional
MCF7 [24] = test: Upregulation of ABCD2 gene expression in human MCF7 cells at IC50 after 48 hrs by cDNA microarray technique relative to control; type: functional
MCF7 [25] = test: Down regulation of MGC42090 gene expression in human MCF7 cells at IC50 after 48 hrs by cDNA microarray technique relative to control; type: functional
HT-29 [26] = test: Down regulation of HUS1B gene expression in human HT-29 cells at IC50 after 48 hrs by cDNA microarray technique relative to control; type: functional; outline: as §3
HT-29 [27] = test: Down regulation of HNRPA2B1 gene expression in human HT-29 cells at IC50 after 48 hrs by cDNA microarray technique relative to control; type: functional; outline: as §3
HT-29 [28] = test: Down regulation of FUS gene expression in human HT-29 cells at IC50 after 48 hrs by cDNA microarray technique relative to control; type: functional; outline: as §3
HT-29 [29] = test: Down regulation of TMED9 gene expression in human HT-29 cells at IC50 after 48 hrs by cDNA microarray technique relative to control; type: functional
MCF7 [30] = test: Upregulation of CITED1 gene expression in human MCF7 cells at IC50 after 48 hrs by cDNA microarray technique relative to control; type: functional
MCF7 [31] = test: Down regulation of BIVM gene expression in human MCF7 cells at IC50 after 48 hrs by cDNA microarray technique relative to control; type: functional; outline: as §4
HT-29 [32] = test: Upregulation of UNC5B gene expression in human HT-29 cells at IC50 after 48 hrs by cDNA microarray technique relative to control; type: functional
HT-29 [33] = test: Down regulation of PRKCABP gene expression in human HT-29 cells at IC50 after 48 hrs by cDNA microarray technique relative to control; type: functional

SMILES | IC50 (MCF-10A) [µM] | selectivity ratio [1] | IC50 (HT-29 [2]) [µM] | IC50 [3] [µM] | selectivity ratio [4] | Activity (MCF7 [5]) [%] | Activity (MCF7 [6]) [%] | Activity (MCF7 [7]) [%] | Activity (HT-29 [8]) [%] | Activity (HT-29 [9]) [%] | Activity (HT-29 [10]) [%] | Activity (MCF7 [11]) [%] | Activity (MCF7 [12]) [%] | Activity (MCF7 [13]) [%] | Activity (MCF7 [14]) [%] | Activity (HT-29 [15]) [%] | Activity (HT-29 [16]) [%] | Activity (HT-29 [17]) [%] | Activity (HT-29 [18]) [%] | fold change (FC) (MCF7 [19]) | further results
COC(CN(c1ccccc1CO)S(=O)(=O)c1ccccc1[N+](=O)[O-])n1cnc2ncnc(Cl)c21 (racemic) | 6.23 | 1.92 | 3.28 | 12.1 | 3.69 | 65.09 | 23.94 | 10.98 | 71.58 | 10.5 | 12.7 | 20.36 | 6.36 | 48.49 | 24.79 | 54.93 | 21.1 | 15.64 | 8.33 | -2.01 | fold change (FC) (MCF7 [20]): -2.14; fold change (FC) (MCF7 [21]): -2.45; fold change (FC) (MCF7 [22]): -2.48; fold change (FC) (MCF7 [23]): 2.68; fold change (FC) (MCF7 [24]): 2.25; fold change (FC) (MCF7 [25]): -2.03
O=C(OCC1c2ccccc2-c2ccccc21)N1CC(n2cnc3c(Cl)ncnc32)OCc2ccccc21 (racemic) | 2.14 | 3.19 | 3.38 | 10.1 | 2.99 | 64.39 | 22.43 | 13.18 | 74.68 | 14.7 | 14.9 | 5.07 | 7.27 | 72.81 | 14.85 | 59.69 | 18.07 | 13.63 | 8.61 | -2.02 | fold change (FC) (HT-29 [26]): -2.3; fold change (FC) (HT-29 [27]): -2.33; fold change (FC) (HT-29 [28]): -2.99; fold change (FC) (HT-29 [29]): -3.95; fold change (FC) (MCF7 [30]): 2.73; fold change (FC) (MCF7 [31]): -2.05; fold change (FC) (HT-29 [32]): 2.42; fold change (FC) (HT-29 [33]): -2.13
